The values below come from ChEMBL document CHEMBL3046951, “Volatile constituents from the leaves of Callicarpa japonica Thunb. and their antibacterial activities” (2004).

Common to all, as to type: functional
In experiment [1] the test system is Bacillus cereus. Description: Antimicrobial activity against Bacillus cereus ATCC 11778 assessed as growth inhibition rate at 5.8 mg/l after 72 hr by spectrophotometry. The conditions noted are these: ATCC 11778, 72 h, read-out: GI. An outline of the steps: (§1)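 Pure volatile compounds (purity >95%; one at 90%) were tested against B. cereus ATCC 11778. The strain was grown at 30 °C in nutrient broth for 24 h, then subcultured for 18 h. Optical density was read in a Bioscreen C every 24 h for 72 h, with 10% Tween 80 as the control.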

The test system of experiment [2] is Vibrio parahaemolyticus. Description: Antimicrobial activity against Vibrio parahaemolyticus ATCC 33844 assessed as growth inhibition rate at 5.8 mg/l after 72 hr by spectrophotometry. The conditions noted are these: ATCC 33844, 72 h, read-out: GI.
For experiment [3], the system named is Staphylococcus aureus. Put plainly: Antimicrobial activity against Staphylococcus aureus ATCC 25923 assessed as growth inhibition rate at 5.8 mg/l after 72 hr by spectrophotometry. The following applies: ATCC 25923, 72 h, read-out: GI.
The test system of experiment [4] is Salmonella typhimurium. Description: Antimicrobial activity against Salmonella enterica subsp. enterica serovar Typhimurium ATCC 14028 assessed as growth inhibition rate at 5.8 mg/l after 72 hr by spectrophotometry. The conditions noted are these: ATCC 14028, 72 h, read-out: GI.
Experiment [5] has as its system Listeria monocytogenes. Description: Antimicrobial activity against Listeria monocytogenes ATCC 19111 assessed as growth inhibition rate at 5.8 mg/l after 72 hr by spectrophotometry. The following applies: ATCC 19111, 72 h, read-out: GI. Summed up: (§2)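 L. monocytogenes was grown at 30 °C in tryptic soy broth, subcultured for 18 h, and exposed to pure volatile compounds (>95% purity). Growth was followed by Bioscreen C optical density every 24 h for 72 h against a 10% Tween 80 control.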

Experiment [6] concerns Escherichia coli. Put plainly: Antimicrobial activity against Escherichia coli O157:H7 ATCC 43894 assessed as growth inhibition rate at 5.8 mg/l after 72 hr by spectrophotometry. The conditions noted are these: O157:H7 ATCC 43894, 72 h, read-out: GI.
In experiment [7] the test system is Escherichia coli. Put plainly: Antimicrobial activity against Escherichia coli O157:H7 ATCC 43894 assessed as growth inhibition rate at 1.72 mg/l after 72 hr by spectrophotometry. The following applies: O157:H7 ATCC 43894, 72 h, read-out: GI.
The test system of experiment [8] is Vibrio parahaemolyticus. Put plainly: Antimicrobial activity against Vibrio parahaemolyticus ATCC 33844 assessed as growth inhibition rate at 1.72 mg/l after 72 hr by spectrophotometry. The conditions noted are these: ATCC 33844, 72 h, read-out: GI.
In experiment [9] the test system is Listeria monocytogenes. Description: Antimicrobial activity against Listeria monocytogenes ATCC 19111 assessed as growth inhibition rate at 1.72 mg/l after 72 hr by spectrophotometry. The following applies: ATCC 19111, 72 h, read-out: GI. An outline of the steps:
as §2

The test system of experiment [10] is Staphylococcus aureus. Description: Antimicrobial activity against Staphylococcus aureus ATCC 25923 assessed as growth inhibition rate at 1.72 mg/l after 72 hr by spectrophotometry. The following applies: ATCC 25923, 72 h, read-out: GI.
Experiment [11] relates to Bacillus cereus. Description: Antimicrobial activity against Bacillus cereus ATCC 11778 assessed as growth inhibition rate at 1.72 mg/l after 72 hr by spectrophotometry. The following applies: ATCC 11778, 72 h, read-out: GI. An outline of the steps: as §1
Experiment [12] has as its system Salmonella typhimurium. Put plainly: Antimicrobial activity against Salmonella enterica subsp. enterica serovar Typhimurium ATCC 14028 assessed as growth inhibition rate at 1.72 mg/l after 72 hr by spectrophotometry. The conditions noted are these: ATCC 14028, 72 h, read-out: GI. Summed up: (§3)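 Salmonella Typhimurium ATCC 14028 grown in nutrient broth at 30 °C, precultured 24 h, then subcultured 1:100 for 18 h before testing. Single volatile compounds (>95% pure) were added. OD was read every 24 h over 72 h in a Bioscreen C, with 10% Tween 80 as the comparison control.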

Experiment [13] deals with Staphylococcus aureus. Put plainly: Antimicrobial activity against Staphylococcus aureus ATCC 25923 assessed as growth inhibition rate at 6.32 mg/l after 72 hr by spectrophotometry. The following applies: ATCC 25923, 72 h, read-out: GI.
In experiment [14] the test system is Bacillus cereus. Put plainly: Antimicrobial activity against Bacillus cereus ATCC 11778 assessed as growth inhibition rate at 6.32 mg/l after 72 hr by spectrophotometry. The conditions noted are these: ATCC 11778, 72 h, read-out: GI. An outline of the steps: as §1
In experiment [15] the test system is Salmonella typhimurium. Put plainly: Antimicrobial activity against Salmonella enterica subsp. enterica serovar Typhimurium ATCC 14028 assessed as growth inhibition rate at 6.32 mg/l after 72 hr by spectrophotometry. The following applies: ATCC 14028, 72 h, read-out: GI.
Experiment [16] relates to Vibrio parahaemolyticus. Put plainly: Antimicrobial activity against Vibrio parahaemolyticus ATCC 33844 assessed as growth inhibition rate at 6.32 mg/l after 72 hr by spectrophotometry. The conditions noted are these: ATCC 33844, 72 h, read-out: GI.
Experiment [17] concerns Escherichia coli. Description: Antimicrobial activity against Escherichia coli O157:H7 ATCC 43894 assessed as growth inhibition rate at 6.32 mg/l after 72 hr by spectrophotometry. The conditions noted are these: O157:H7 ATCC 43894, 72 h, read-out: GI.
Experiment [18] relates to Listeria monocytogenes. Description: Antimicrobial activity against Listeria monocytogenes ATCC 19111 assessed as growth inhibition rate at 6.32 mg/l after 72 hr by spectrophotometry. The conditions noted are these: ATCC 19111, 72 h, read-out: GI. An outline of the steps:
as §2

The subject of experiment [19] is Bacillus cereus. Description: Antimicrobial activity against Bacillus cereus ATCC 11778 assessed as growth inhibition rate at 13.04 mg/l after 72 hr by spectrophotometry. The following applies: ATCC 11778, 72 h, read-out: GI. Summed up:
as §1

Experiment [20] concerns Salmonella typhimurium. Description: Antimicrobial activity against Salmonella enterica subsp. enterica serovar Typhimurium ATCC 14028 assessed as growth inhibition rate at 13.04 mg/l after 72 hr by spectrophotometry. The following applies: ATCC 14028, 72 h, read-out: GI. Summed up:
as §3

Experiment [21] has as its system Listeria monocytogenes. Put plainly: Antimicrobial activity against Listeria monocytogenes ATCC 19111 assessed as growth inhibition rate at 13.04 mg/l after 72 hr by spectrophotometry. The conditions noted are these: ATCC 19111, 72 h, read-out: GI. Summed up:
as §2

The subject of experiment [22] is Vibrio parahaemolyticus. Put plainly: Antimicrobial activity against Vibrio parahaemolyticus ATCC 33844 assessed as growth inhibition rate at 13.04 mg/l after 72 hr by spectrophotometry. The conditions noted are these: ATCC 33844, 72 h, read-out: GI.
Experiment [23] relates to Escherichia coli. Description: Antimicrobial activity against Escherichia coli O157:H7 ATCC 43894 assessed as growth inhibition rate at 13.04 mg/l after 72 hr by spectrophotometry. The following applies: O157:H7 ATCC 43894, 72 h, read-out: GI.
Experiment [24] deals with Staphylococcus aureus. Description: Antimicrobial activity against Staphylococcus aureus ATCC 25923 assessed as growth inhibition rate at 13.04 mg/l after 72 hr by spectrophotometry. The following applies: ATCC 25923, 72 h, read-out: GI.

For `C=CC(O)CC` (centres undefined), the inhibition of growth at 5.8 µg/mL was 9.3% in [1]; 1.9% in experiment [2]; 2.4% in [3]; 5% in [4]; 0.4% in [5]; 0% in experiment [6].
On to `CCC(=O)C(C)=O` [2,3-PENTANEDIONE], for which the inhibition of growth at 1.72 µg/mL in experiment [7] worked out at 9.6%; in experiment [8], 39.3%; in experiment [9] it was 26.2%; in experiment [10], 47.4%; in experiment [11], 26.9%; in experiment [12], 25.5%.
Take `CCCCCC(=O)CC` [3-OCTANONE]: the inhibition of growth at 6.32 µg/mL in [13] was determined as 5.2%; in experiment [14], 0%; in experiment [15] it was 5.1%; in experiment [16] it was 0%; in experiment [17], 3.1%; in [18], 0%.
For `C=C1CC[C@@H]2C[C@H]1C2(C)C` [(+)-BETA-PINENE], the inhibition of growth at 13.04 µg/mL in experiment [19] amounted to 0%; in experiment [20], 14.9%; in experiment [21], 2.8%; in [22] it was 45.1%; in experiment [23], 3.4%; in [24], 17.6%.
